The whole screen tested about 130,000 compounds, of which about 1,000 (0.77%) were called active. About 1% were inconclusive and are not listed.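 Rule for the calls: active = activation at 2 µM above a set limit, confirmed on inspection of the cell images; inconclusive = above the set limit but not confirmed on image inspection; inactive = the rest.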 This excerpt belongs to a sample that is enriched for actives.
Experiment: activators of insulin promoter-driven GFP, primary screen, imaging, TRM-6 cells, eGFP reporter, cell count (AID 1296);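 for activation: share of cells whose green reporter signal exceeds an intensity cutoff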
Details: at 2 µM; activation: stronger effect = higher value; normalized cell count: measured here: cell count (toxicity)
Procedure, shortened: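 Test system: human fetal islet-derived TRM-6 cells with tamoxifen-inducible insulin promoter–eGFP reporter. Compound dosing: 2 µM final, single concentration. Incubation: tamoxifen pre-incubation 15 h overnight, then compound exposure 48 h at 37 °C. Signal: fixed-cell fluorescence microscopy, eGFP plus Hoechst.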

Row | Compound | activation | normalized cell count
1 | CC(=O)c1c(C)n(C(C)C)c2ccc(O)cc12 | 269% (inactive) | 65.5%
2 | CCOC(=O)c1c(-c2ccccc2)oc2ccc(OC(=O)N(C)C)cc12 | -72.7% (inactive) | 171%
3 | O=C(COC(=O)c1ccccc1)Nc1ccc(Cl)cc1C(=O)c1ccccc1 | -3.33% (inactive) | 106%
4 | CC[N+]1(C)CCCC(OC(=O)C(O)(c2ccccc2)c2ccccc2)C1 (stereo not given) | 295% (active) | 82%
5 | Cc1nn(Cc2ccccc2Cl)c(Cl)c1C(=O)OC(C(=O)NC(N)=O)C(C)C (stereo not given) | 6.67% (inactive) | 71.1%
6 | CC1=CC(=Cc2sc3ccccc3[n+]2C)C=C(C)O1 | 456% (active) | 88.8%
7 | C[N+]1(C)CCOC(O)(c2ccc(-c3ccc(C4(O)C[N+](C)(C)CCO4)cc3)cc2)C1 (stereo not given) | -9.52% (inactive) | 86.4%
8 | Cc1ccc(N2C(=O)NC(=O)C(CCc3ccncc3)(Cc3cccc(Cl)c3Cl)C2=O)cc1 (stereo not given) | 169% (inactive) | 113%
9 | CC(=O)c1c(O)n(C2CCCCCC2)c(=O)[nH]c1=O | 146% (active) | 160%
10 | CCOCCc1c(O)[nH]c(=S)[nH]c1=O | 0% (inactive) | 137%
11 | COC(=O)CN1C(=O)C2(C(C(=O)OC)=C(N)Oc3ccccc32)C2=C1CC(C)(C)CC2=O (stereo not given) | -6.67% (inactive) | 84.7%
12 | CC(=O)c1ccc(OC(NC(=O)Cc2ccccc2)C(Cl)(Cl)Cl)cc1 (stereo not given) | 6.45% (inactive) | 137%
13 | O=[N+]([O-])c1ccc(C2C3C(c4ccccc4)=NC4(CCCCC4)N32)cc1 (stereo not given) | -4.54% (inactive) | 112%
14 | O=C(CN1CCCC1=O)NCCc1ccccc1 | -2.56% (inactive) | 176%
15 | O=C(COc1ccc2ccccc2c1)N1CCN(Cc2ccncc2)CC1 | 1.82% (inactive) | 106%
